Screening results as filed in PubChem BioAssay.
Hits are enriched below; roughly 3% of the tested compounds scored in any of these assays.
Granule exo inh – lytic granule exocytosis inhibition. inhibition, % at 10 µM. actives 0.66% (n = 360,000). AID 651702. TALL-104 LAMP-1 surface exposure, flow cytometry; cells stimulated with thapsigargin and PMA;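 active means inhibition above about 55%, limit read from the data; inconclusive means no clear call, values can overlap the other calls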
Cardio protect – myocardial damage modulation in H9c2 cells | H9c2 cardiomyocytes, H2O2 injury protection, ATPLite, 2 h | protection from H2O2 cell death, % at 20 µM | actives 0.63% (n = 360,000);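 active means compounds giving at least 50% protection of heart cells from peroxide-induced death in the single-dose screen, raw or plate-pattern-corrected value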
Pemphigus Ab inh – human desmoglein-3 autoantibody binding inhibition. actives 0.48% (n = 310,000). AID 588358. DSG3-coupled beads, scFv-anti-DSG3-GFP binding, flow cytometry; stronger effect = lower value. P32926. binding (percent of control), % at 10 µM;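 active means binding more than 3 SD below its plate's average and above zero; inconclusive means below that plate limit but binding exactly zero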;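 further: hits lower antibody fragment binding to DSG3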
SENP1 inh – blocks the human SENP1 SUMO protease catalytic domain; Q9P0U3; recombinant SENP1 catalytic domain, CyPet-SUMO1-YPet FRET cleavage; inhibition, % at 10 µM; actives 0.21% (n = 360,000); AID 624204;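 active means inhibition at least 30% at 10 µM, raw YFP signal under a set limit, fluorescence ratio 0.5 to 1.5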
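Assay system – human recombinant His6-tagged SENP1 catalytic domain enzyme · Input – SENP1 enzyme, 20 pM final · Buffer or medium – Tris pH 8 buffer plus EDTA, NaCl, BME, BSA, NP40, catalase · Schedule – 50 min reaction at room temperature · Technique – FRET read of cyan and yellow fluorescence · Control set – no-enzyme wells low, DMSO-plus-enzyme wells high control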
HNF4A DNA FP – change in binding of human HNF4 alpha to DNA. P41235. HNF4a-FITC DNA binding, fluorescence polarization, 1 h. activity change, % at 10 µM. actives 0.3% (n = 360,000); in the data active means activity change above about 30%, passing the limit was not always enough
Target sequence (P41235 whole entry, looked up): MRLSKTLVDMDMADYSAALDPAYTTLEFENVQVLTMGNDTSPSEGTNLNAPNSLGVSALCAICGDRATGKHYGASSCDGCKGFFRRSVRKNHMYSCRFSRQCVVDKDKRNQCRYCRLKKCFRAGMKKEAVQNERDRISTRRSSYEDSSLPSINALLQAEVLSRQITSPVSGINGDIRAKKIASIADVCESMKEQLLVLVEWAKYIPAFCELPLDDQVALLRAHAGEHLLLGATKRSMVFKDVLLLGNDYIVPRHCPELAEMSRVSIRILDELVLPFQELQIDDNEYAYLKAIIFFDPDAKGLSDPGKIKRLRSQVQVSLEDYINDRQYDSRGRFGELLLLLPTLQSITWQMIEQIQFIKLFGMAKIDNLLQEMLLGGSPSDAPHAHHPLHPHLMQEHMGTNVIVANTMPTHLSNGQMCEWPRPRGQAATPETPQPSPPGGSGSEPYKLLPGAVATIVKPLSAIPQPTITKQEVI
Myeloid diff MLP – compounds promoting myeloid differentiation | calls only at 10 µM | actives 1% (n = 360,000) | AID 624256 | ER-HoxA9 myeloid progenitors, lysozyme-GFP differentiation, flow cytometry;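 active means normalized GFP-positive differentiation at or above the plate's own cutoff, the solvent-only control mean plus 3 SD; inconclusive means no clear call, values can overlap the other calls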;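 further: cells exposed to compound for four days before flow analysis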
Hits are given with their value; 0 = inactive; ? = inconclusive; - = no result shown; + = active, no number.

SMILES	Granule exo inh	Cardio protect	Pemphigus Ab inh	SENP1 inh	HNF4A DNA FP	Myeloid diff MLP
Cc1cccn2c(CN[C@H]3CCCCNC3=O)c(C(=O)N3CCOCC3)nc12	0	0	0	0	0	0
CCOCC(=O)N1CCN(c2ccccc2OC)CC1	0	0	0	0	0	0
Cn1c(=O)c(C(=O)NNC(=O)c2ccccc2F)c(O)c2ccccc21	0	0	0	0	0	+
Cc1nn(CC(=O)NC2CC2)c(C)c1S(=O)(=O)N(C)C	0	0	0	0	0	0
CCC(=O)N1CCN(c2ccccc2NC(=O)COc2cc(C)ccc2C(C)C)CC1	0	55	0	0	0	0
COc1cc(-c2cc(NC=O)c3ncc(-c4ccccc4)n3c2)cc(OC)c1OC	0	96	-	0	0	0
Cc1ccccc1NS(=O)(=O)c1cc(C(=O)NCc2ccncc2)ccc1Cl	0	0	0	0	0	0
CCOC(=O)/C(=C/C1=CC(=C/N(C)C)/C(=O)O1)C(C)=O	0	0	0	0	66	0
COc1ccc(C(=O)NNC(=O)c2ccc3ccccc3n2)cc1	0	52	0	0	0	0
Nc1cccn2c(-c3ccc(Cl)c(Cl)c3)cnc12	0	0	0	0	0	+
COC(=O)/C=C/c1c(C)nc(NCc2ccccc2)nc1Cl	0	0	0	0	0	+
C/C(=N\Nc1ncc(Cl)cc1Cl)c1ccccn1	98	0	0	0	0	0
COc1ccc(-c2nc(N3CCN(C)CC3)sc2-c2ccc(OC)cc2)cc1	0	0	-	0	0	?
CCN(CC)c1cc(C)c2cc(NC(=O)c3ccc(Br)o3)ccc2n1	0	0	0	0	0	0
O=C1/C(=C\c2ccc([N+](=O)[O-])cc2)CCc2ccccc21	0	0	0	0	0	0
CCN1/C(=C/C(C)=C/c2sc3ccccc3[n+]2CC)Sc2ccccc21	82	0	23	0	197	?
COc1c(Br)cc(/C=N/n2c(-c3ccccc3)n[nH]c2=S)c(O)c1Br	0	64	0	0	0	0
Cc1ccn2c(NC3CCCC3)c(-c3ccncc3)nc2c1	0	0	0	0	0	0
COc1cccc(-c2c(-c3cc(OC)cc(OC)c3)n(C)c3ccc(-c4cnc(OC)nc4)cc23)c1	0	0	0	0	0	0
CC1(C)Cc2c(C#N)c(NCCCO)nc(-c3ccccc3)c2CO1	0	0	0	0	27.7	0
COc1ccc(NC(=O)C2CC(=O)N(Cc3ccco3)C2)cc1Cl (centres undefined)	0	0	-	0	0	0
O=C(Cn1ncc2c(=O)oc3ccccc3c21)NCC1COc2ccccc2O1 (centres undefined)	0	0	88	0	0	0
Cc1ccc2nsnc2c1S(=O)(=O)N(CCO)Cc1cc2cc3c(cc2[nH]c1=O)OCCO3	0	0	0	0	0	0
CCCCCCN1C[C@@H](O)[C@H](n2cc(COC(=O)c3ccccc3)nn2)C[C@@H]1c1ccc(OC)cc1	0	0	-	0	0	0
COc1ccccc1C(=O)OCC(=O)NC1CCCC1	0	0	?	0	0	+
SMILES	Granule exo inh	Cardio protect	Pemphigus Ab inh	SENP1 inh	HNF4A DNA FP	Myeloid diff MLP
CCc1ccc(O)c(N=Cc2cccc(C)c2O)c1	0	60	0	0	0	0
COc1ccc(NC2=Nc3ccccc3N3C2=Nc2c(c(C)nn2-c2ccc(C)cc2)C3c2cccnc2)cc1 (centres undefined)	0	0	0	0	0	0
NC(=O)c1ccsc1NC(=O)c1ccc(S(=O)(=O)N2CCCc3ccccc32)cc1	0	0	0	0	0	0
CCC(C)N(C)C(=O)c1cc2ccccc2c(-c2ccccc2Cl)n1 (centres undefined)	0	0	20	0	0	0
CC(C)[C@H](N)c1cn([C@@H](CC(N)=O)C(=O)N2CCNCC2)nn1	0	0	0	0	0	0
Cc1cccc(C=Nc2ccc3c4c(cccc24)CC3)c1O	0	0	-	0	0	+
CC1Cc2ccccc2N1C(=O)CSc1nc2c(c(=O)n(C)c(=O)n2C)n1Cc1ccc(F)cc1 (centres undefined)	0	50	0	0	0	0
COc1ccc(Cl)cc1NC(=O)CN(C)C(=O)Cn1c(=O)oc2ccccc21	0	0	0	0	0	0
CC(=O)Nc1ccc2c(c1)[nH]c(=O)c1ccccc12	0	75	0	0	0	0
O=C1N[C@@H](Cc2ccccc2)COC(=O)[C@H](Cc2ccc(F)cc2)CC/C=C/C[C@@H]1CC(=O)N(CCO)Cc1ccccc1	58	0	0	0	0	0
CC(C)c1cc(=O)oc2c3c4c(cc12)CCCN4CCC3	0	0	0	0	0	0
CCOc1ccccc1-n1c(SCC(N)=O)nnc1-c1ccc(O)cc1	0	0	0	0	0	0
CCCCN(C)C1CCN(C(=S)Nc2cccc(SC)c2)CC1	0	0	0	0	0	0
Cc1cccc(C)c1Nc1nnc(SCC(=O)NC2CCS(=O)(=O)C2)s1 (centres undefined)	0	0	0	0	0	0
CCCN(CC(=O)Nc1ccccc1C)C(=O)c1ccc2ccccc2n1	0	0	0	0	0	0
Cc1cc(C)n2nc(-c3ccsc3-n3c(C)ccc3C)cc2n1	0	0	0	0	0	+
Cc1cc2oc(=O)cc(CSc3nnc(C)n3N)c2cc1C(C)C	0	0	0	0	0	+
O=C(Nc1cc(Cl)ccc1Oc1ccccc1)c1cnccn1	0	0	66.1	0	0	0
COc1ccccc1Nc1nc2nonc2nc1N1CCC(C)CC1	0	0	0	0	0	0
CCOc1cc(/C=N\Nc2ncc(F)c(N3CCOCC3)n2)ccc1Oc1nc(Cl)ncc1F	82.7	0	-	0	0	0
Cc1cc(C)cc(OCC(=O)OCC(=O)NCCC2=CCCCC2)c1	0	0	-9.8	0	0	0
Cc1ccc(NC(=O)Cn2sc3nc(C)cc(C)c3c2=O)c(Cl)c1	81	0	0	0	0	0
Cc1nn(C)c(C)c1N1C(=O)c2cccc3c(Br)ccc(c23)C1=O	0	0	0	0	0	+
CCN(CC)S(=O)(=O)c1ccc(OCC(=O)NC(=O)c2ccccc2OC)c([N+](=O)[O-])c1	0	0	0	0	0	0
O=c1c2ccccc2nc2c3ccccc3c(NCc3ccccn3)nn12	0	0	0	0	0	0
C/C(=N\NC(=S)NCCc1ccccc1)c1ccc(O)cc1O	0	0	0	0	0	0
O=C1NC(=S)SC1=Cc1ccccc1Br	0	0	0	0	0	0
